In ChEMBL document CHEMBL4033795, “Design, Synthesis, and Structure-Activity Relationship Study of 2-Oxo-3,4-dihydropyrimido[4,5- d]pyrimidines as New Colony Stimulating Factor 1 Receptor (CSF1R) Kinase Inhibitors” (J Med Chem, 2018):

Experiments:
RAW264.7 [1] = assay: Downregulation of VEGFA mRNA expression in mouse RAW264.7 cells after 48 hrs by qRT-PCR analysis relative to DMSO; assay type: functional, cell-based
In short: (§1)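 RAW264.7 macrophages were treated 48 h with compound at 0.08, 0.4 or 2.0 μM, or DMSO vehicle. Total RNA was extracted with TRIzol and transcripts were quantified by qRT-PCR using gene-specific primers. Run three times, each in triplicate.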

[2] = Half life in Sprague-Dawley rat at 25 mg/kg administered via oral gavage measured up to 72 hrs by LC/MS analysis; assay type: ADME, organism-based; conditions: in vivo
In short: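 Male Sprague-Dawley rats, 4–6 weeks old, acclimatised 1 week, were dosed iv at 5 mg/kg or by oral gavage at 25 mg/kg. Vehicle was 2% DMSO, 4% EtOH, 4% castor oil, 90% H2O. Blood was drawn by orbital sinus puncture from 2 min to 72 h into heparinized tubes. Plasma was assayed by LC/MS with propranolol as internal standard. Three animals per group.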

RAW264.7 [3] = assay: Antimigratory activity against mouse RAW264.7 cells assessed as inhibition of human LNCaP-MDV-CM mediated macrophage migration at 2.5 uM after 24 hrs by crystal violet staining based transwell assay relative to control; assay type: functional; conditions: RAW264.7, 24 h
In short: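 RAW264.7 cells, (2−4) × 10^5, were placed serum-free in the upper insert of a transwell. The lower chamber held conditioned medium from LNCaP cells grown 48 h in 10% FBS RPMI 1640 with 10 μM MDV3100 or DMSO. Compound at 0.625–5.0 μM was added to the top chamber for 24 h at 37 °C. Migrated cells were fixed in methanol, stained with 0.25% crystal violet and counted in six random fields at 200×. Three independent experiments.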

RAW264.7 [4] = assay: Downregulation of IL10 mRNA expression in mouse RAW264.7 cells after 48 hrs by qRT-PCR analysis relative to DMSO; assay type: functional, cell-based; in short: as §1
[5] = biological target: Mast/stem cell growth factor receptor Kit (Homo sapiens, UniProt P10721); assay: Inhibition of recombinant cytoplasmic human His-tagged KIT expressed in baculovirus using […] peptide as substrate after 1 hr by FRET-based Z'-Lyte assay
Chain of Mast/stem cell growth factor receptor Kit (P10721 whole entry, the tested form may be a part): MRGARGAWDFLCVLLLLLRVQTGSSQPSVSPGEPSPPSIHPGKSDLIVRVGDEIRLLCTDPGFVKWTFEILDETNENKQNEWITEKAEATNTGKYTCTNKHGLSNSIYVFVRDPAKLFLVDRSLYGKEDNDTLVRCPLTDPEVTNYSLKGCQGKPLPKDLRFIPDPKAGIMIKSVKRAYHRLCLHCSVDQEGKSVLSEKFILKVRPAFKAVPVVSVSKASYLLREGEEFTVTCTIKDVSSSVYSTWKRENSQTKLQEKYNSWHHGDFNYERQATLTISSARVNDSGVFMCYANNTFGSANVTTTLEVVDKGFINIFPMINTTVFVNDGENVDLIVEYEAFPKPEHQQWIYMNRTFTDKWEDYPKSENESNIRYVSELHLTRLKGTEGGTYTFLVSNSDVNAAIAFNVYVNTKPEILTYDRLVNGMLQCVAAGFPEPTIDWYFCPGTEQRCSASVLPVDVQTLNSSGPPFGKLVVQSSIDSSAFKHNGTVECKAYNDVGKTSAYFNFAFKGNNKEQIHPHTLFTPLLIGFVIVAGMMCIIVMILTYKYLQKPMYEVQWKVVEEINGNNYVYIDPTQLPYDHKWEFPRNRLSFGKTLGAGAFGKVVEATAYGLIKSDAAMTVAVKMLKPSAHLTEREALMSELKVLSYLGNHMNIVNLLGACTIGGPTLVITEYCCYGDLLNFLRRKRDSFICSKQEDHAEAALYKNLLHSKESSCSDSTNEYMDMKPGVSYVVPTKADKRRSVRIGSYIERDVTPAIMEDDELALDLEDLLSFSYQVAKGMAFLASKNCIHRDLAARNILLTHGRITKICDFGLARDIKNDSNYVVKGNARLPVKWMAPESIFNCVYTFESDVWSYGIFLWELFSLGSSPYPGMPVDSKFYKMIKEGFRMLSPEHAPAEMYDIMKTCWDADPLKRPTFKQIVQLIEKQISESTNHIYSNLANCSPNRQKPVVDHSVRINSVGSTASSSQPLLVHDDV

[6] = biological target: Fibroblast growth factor receptor 3 (Homo sapiens, UniProt P22607); assay: Inhibition of cytoplasmic recombinant human His-tagged FGFR3 (399 to 806 residues) expressed in baculovirus using tyr4 peptide as substrate after 1 hr by FRET-based Z'-Lyte assay
Chain of Fibroblast growth factor receptor 3 (P22607 whole entry, the tested form may be a part): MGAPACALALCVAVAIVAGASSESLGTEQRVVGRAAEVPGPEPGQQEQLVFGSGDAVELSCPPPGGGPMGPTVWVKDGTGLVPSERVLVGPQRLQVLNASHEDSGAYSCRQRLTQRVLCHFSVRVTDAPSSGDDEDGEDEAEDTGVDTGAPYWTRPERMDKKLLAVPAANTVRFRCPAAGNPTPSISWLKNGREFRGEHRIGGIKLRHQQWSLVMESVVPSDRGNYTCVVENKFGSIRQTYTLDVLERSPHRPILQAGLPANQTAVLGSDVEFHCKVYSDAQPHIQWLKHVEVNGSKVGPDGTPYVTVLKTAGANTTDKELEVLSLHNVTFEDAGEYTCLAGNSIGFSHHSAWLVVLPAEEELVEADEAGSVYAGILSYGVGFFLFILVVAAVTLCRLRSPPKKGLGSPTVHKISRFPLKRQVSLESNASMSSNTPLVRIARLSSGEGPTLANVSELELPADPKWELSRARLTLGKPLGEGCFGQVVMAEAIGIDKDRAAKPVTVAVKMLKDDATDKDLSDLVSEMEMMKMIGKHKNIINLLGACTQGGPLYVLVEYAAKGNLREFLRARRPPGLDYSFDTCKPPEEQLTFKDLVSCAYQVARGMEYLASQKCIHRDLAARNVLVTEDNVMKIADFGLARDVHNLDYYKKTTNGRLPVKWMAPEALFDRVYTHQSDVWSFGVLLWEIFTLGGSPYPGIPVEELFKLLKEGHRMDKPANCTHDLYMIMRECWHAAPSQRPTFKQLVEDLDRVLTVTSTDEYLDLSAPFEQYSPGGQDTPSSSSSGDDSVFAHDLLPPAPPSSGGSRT

[7] = biological target: T1, Macrophage colony-stimulating factor 1 receptor (Mus musculus) (UniProt P09581); assay: Inhibition of CSF1R phosphorylation in mouse RAW264.7 cells preincubated for 6 hrs followed by CSF1 stimulation for 20 mins by Western blot analysis; assay type: cell-based
T1 sequence (whole entry): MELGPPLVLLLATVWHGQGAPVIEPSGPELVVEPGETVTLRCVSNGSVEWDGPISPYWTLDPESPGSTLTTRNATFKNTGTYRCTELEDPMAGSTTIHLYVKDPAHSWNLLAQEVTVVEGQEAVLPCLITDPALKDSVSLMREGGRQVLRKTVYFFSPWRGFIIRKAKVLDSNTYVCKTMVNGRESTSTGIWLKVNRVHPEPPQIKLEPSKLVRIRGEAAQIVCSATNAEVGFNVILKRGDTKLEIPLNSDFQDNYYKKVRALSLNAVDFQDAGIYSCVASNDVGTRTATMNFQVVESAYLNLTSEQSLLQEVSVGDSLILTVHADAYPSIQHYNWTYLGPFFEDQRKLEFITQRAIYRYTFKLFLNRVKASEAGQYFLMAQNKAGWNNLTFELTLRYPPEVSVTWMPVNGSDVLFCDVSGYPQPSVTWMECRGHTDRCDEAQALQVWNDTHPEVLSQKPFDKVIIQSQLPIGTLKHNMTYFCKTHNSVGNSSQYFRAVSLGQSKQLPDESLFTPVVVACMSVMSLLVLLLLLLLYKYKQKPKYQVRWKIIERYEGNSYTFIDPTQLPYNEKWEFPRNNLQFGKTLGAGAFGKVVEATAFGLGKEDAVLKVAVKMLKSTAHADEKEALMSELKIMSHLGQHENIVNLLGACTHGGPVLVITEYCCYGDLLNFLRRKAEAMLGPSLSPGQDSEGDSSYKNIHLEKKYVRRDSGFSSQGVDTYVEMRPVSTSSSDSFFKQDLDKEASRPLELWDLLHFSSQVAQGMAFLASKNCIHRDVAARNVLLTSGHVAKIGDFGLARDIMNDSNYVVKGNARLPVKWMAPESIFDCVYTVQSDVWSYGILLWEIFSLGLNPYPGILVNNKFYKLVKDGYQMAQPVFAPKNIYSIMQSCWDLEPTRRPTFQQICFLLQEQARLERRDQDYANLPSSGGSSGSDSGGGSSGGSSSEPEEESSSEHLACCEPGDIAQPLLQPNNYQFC
In short: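 RAW264.7 cells were seeded, incubated overnight and treated 6 h with graded compound concentrations, then stimulated 20 min with CSF-1 (50 ng/mL). Lysates were run on 8−12% SDS-PAGE and immunoblotted for p-CSF1R (Tyr723), CSF1R, p-AKT, AKT and GAPDH. Bands were quantified and normalized to GAPDH. Mean ± SEM of at least three experiments.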

half-life [2]: 1.08 h | IC50 [5]: 30 nM | IC50 [6]: 40.2 nM | inhibition [7]: Dose-dependent effect
Structure (SMILES): CCC(=O)N1CC[C@H](N2C(=O)N(c3cc(OC)ccc3Cl)Cc3cnc(Nc4ccc(N5CCN(C6COC6)CC5)c(C)c4)nc32)C1
Activity (RAW264.7 [1]): Dose-dependent effect | inhibition at 2.5 µM (RAW264.7 [3]): 60.6% | Activity (RAW264.7 [4]): Dose-dependent effect
